Screening data: PubChem, Broad Institute
Rows were chosen to be rich in hits. Some 1.5% of all compounds tested hit in one or more screens of this group.
dFosB act-1 – activators of mouse delta FosB homodimer | purified delta FosB, TAMRA-CDK5 oligo fluorescence polarization; percent of positive-control signal above neutral wells | actives 0.99% (n = 340,000) | activation, % at 25 µM | AID 493131 | P13346;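 active = mean activation above about 17%, with every replicate also reaching it, limit read from the data, passing the limit was not always enough; inconclusive = only one of the two conditions met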
RAD54 inh – RAD54 (human) branch migration inhibition. actives 0.14% (n = 360,000). RAD54 Holliday junction branch migration, FAM/BHQ fluorescence. inhibition, % at 10.4 µM. Q92698;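 active = mean normalized replicate activity at least 40 and at least half of replicates scoring 40 or more; inconclusive = only one of the two criteria met; inactive = mean below 40 and under half of replicates reaching 40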;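 note: 0% = median of neutral control wells and 100% = median of positive control wells; inhibitors cause a drop in the FAM fluorescence signal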
S100A4 MyoIIA – inhibitors of human S100A4 binding to myosin IIA peptide; P26447; S100A4/TAMRA-MyoIIA peptide fluorescence polarization; inhibition, % at 10.7 µM; actives 0.14% (n = 360,000); AID 652163;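 active = mean inhibition of at least 70% across replicates, with every replicate also reaching that level; inconclusive = mean inhibition reaches 70% but some replicates fall short; inactive = mean inhibition below 70%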
Target sequence (P26447 whole entry, looked up): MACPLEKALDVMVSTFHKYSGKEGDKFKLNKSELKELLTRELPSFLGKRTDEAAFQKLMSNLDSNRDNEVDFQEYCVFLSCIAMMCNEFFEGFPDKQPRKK
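Test system: S100A4 monomer protein; Medium: HEPES pH 7.2 with CaCl2, KCl, NaCl, DTT, Triton; Probe or stimulus: TAMRA-labelled myosin IIA heavy-chain peptide probe, 5 nM; Doses: one dose per compound; Times: polarization read 5 min after assay mix addition, stable 5–60 min; Benchmarks: neutral control DMSO, positive control TFP.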
AF4-AF9 inh – blocks AF4 peptide binding to human AF9; AlphaScreen, biotin-AF4 peptide binding to FLAG-AF9; AID 651704; actives 0.47% (n = 350,000); inhibition, % at 10 µM;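 active = every replicate reaching a set inhibition limit, whatever the replicate mean, cut at about 25% in these data; inconclusive = mean inhibition reaches that limit but some replicates miss it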;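 note: 0% = plate neutral control median and 100% = total signal loss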
Target sequence (P42568 whole entry, looked up): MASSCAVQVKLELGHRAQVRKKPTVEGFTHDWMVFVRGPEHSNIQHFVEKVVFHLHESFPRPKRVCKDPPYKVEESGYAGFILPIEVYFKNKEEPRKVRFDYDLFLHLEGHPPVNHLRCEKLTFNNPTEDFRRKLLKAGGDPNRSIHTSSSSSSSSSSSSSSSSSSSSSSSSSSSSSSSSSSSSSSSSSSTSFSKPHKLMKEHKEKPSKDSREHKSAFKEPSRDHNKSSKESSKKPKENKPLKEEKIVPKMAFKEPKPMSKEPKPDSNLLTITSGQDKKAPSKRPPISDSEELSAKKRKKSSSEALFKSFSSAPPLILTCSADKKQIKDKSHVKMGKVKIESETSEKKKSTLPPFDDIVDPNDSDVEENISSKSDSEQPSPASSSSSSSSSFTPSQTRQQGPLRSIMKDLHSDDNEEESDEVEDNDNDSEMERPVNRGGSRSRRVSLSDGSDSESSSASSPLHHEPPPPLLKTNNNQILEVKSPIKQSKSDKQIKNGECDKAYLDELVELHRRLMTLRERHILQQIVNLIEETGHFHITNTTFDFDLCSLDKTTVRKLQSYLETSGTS
RAD52 inh – inhibitors of human RAD52 DNA annealing | P43351 | recombinant RAD52 DNA annealing, FRET fluorescence | inhibition, % at 18.7 µM | actives 0.46% (n = 360,000) | AID 651710;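 active = every replicate showing at least 50% inhibition; inconclusive = mean inhibition at least 50% but not in every replicate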
dFosB act-2 – delta FosB (mouse) homodimer activation; shares compounds with dFosB act-1; purified delta FosB, TAMRA-CDK5 oligo fluorescence polarization; normalised: neutral wells 0, positive control 100; activation, % at 24.9 µM; 2,400 tested, under 10 active; AID 588690;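 active = highest replicate activation at or above 34% and every replicate reaching that threshold; inconclusive = meets only one of the two criteria; inactive = meets neither criterion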;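 note: higher polarization means more probe DNA bound by delta FosB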
* marks the source's active call; other numbers are inactive results; ? = inconclusive; · = not tested or not shown.

SMILES	dFosB act-1	RAD54 inh	S100A4 MyoIIA	AF4-AF9 inh	RAD52 inh	dFosB act-2
Cc1ccc(S(=O)(=O)Nc2ccc3c(c2)C(=O)N([C@H](C)CO)C[C@H](C)[C@@H](CN(C)Cc2ccc4c(c2)OCO4)OCCCC[C@H](C)O3)cc1	·	5.2	-3.4	8.9	4.0	·
c1ccc(CNc2nc(-c3cccs3)nc3ccccc23)cc1	16.8*	·	-4.6	0.3	-65.6	2.3
CC(C)NC(=O)N(C)C[C@@H]1Oc2ccc(NS(C)(=O)=O)cc2C(=O)N([C@@H](C)CO)C[C@@H]1C	·	8.2	-18.5	-4.2	7.4	·
CCNC(=O)[C@H]1[C@H](CO)[C@H]2Cn3c(ccc(-c4ccccc4)c3=O)[C@@H]1N2C(=O)CC1CC1	·	·	2.0	-0.4	-14.6	·
Cc1ccc(S(=O)(=O)N(C)C[C@H]2OCCCC[C@@H](C)Oc3ccc(NC(=O)CCCN(C)C)cc3C(=O)N([C@H](C)CO)C[C@@H]2C)cc1	·	4.5	19.3	-1.9	13.8	·
COc1ccc(-c2nnn(CC(=O)Nc3sc4c(c3C#N)CCCC4)n2)cc1	26.5*	-6.7	·	·	·	1.3
Cc1ccc(OCCC(=O)N(CCC(C)C)c2c(N)n(Cc3ccccc3)c(=O)[nH]c2=O)cc1	24.2*	·	·	·	·	-2.4
O=C(NCC[C@H]1CC[C@@H](NC(=O)C2CCCCC2)[C@H](CO)O1)Nc1ccc(Cl)cc1	·	2.0	22.1	8.5	-5.1	·
Cc1nc(NC(=O)/C=C/c2ccccc2)sc1C(=O)Nc1ccccc1Cl	38.7*	-23.5	·	·	·	3.2
COc1ccccc1S(=O)(=O)Nc1ccc2c(c1)OC[C@@H](C)NC[C@@H](C)[C@@H](OC)CN(C)C2=O	·	4.5	11.5	-5.4	-5.8	·
C[C@@H]1CN([C@H](C)CO)C(=O)Cc2cc(NC(=O)Nc3cccc4ccccc34)ccc2O[C@H]1CN(C)Cc1ccc2c(c1)OCO2	·	-11.3	2.9	-1.0	33.1	·
C[C@H]1CN([C@@H](C)CO)C(=O)c2cccc(NC(=O)C3CCOCC3)c2O[C@@H]1CN(C)Cc1ccc(Cl)c(Cl)c1	·	3.2	0.1	2.2	3.3	·
C[C@@H]1CN([C@H](C)CO)C(=O)c2cc(NS(C)(=O)=O)ccc2O[C@@H](C)CCCCO[C@H]1CN(C)C(=O)Nc1ccc(C(F)(F)F)cc1	·	-7.5	10.7	0.1	25.3	·
C=CC[C@@]1(C(=O)N2CCCCC2)N=C(c2ccc(OCCCO)cc2)O[C@@H]1c1ccccc1	·	-0.3	-16.1	2.0	13.0	·
COc1ccc(S(=O)(=O)Nc2ccc3c(c2)C(=O)N([C@@H](C)CO)C[C@@H](C)[C@@H](CN(C)S(=O)(=O)c2c(C)noc2C)OCCCC[C@@H](C)O3)cc1	·	-1.0	1.1	0.5	-42.8	·
CCn1c(C)c(C2=CCN(S(=O)(=O)c3ccccc3)CC2)c2ccccc21	30.6*	-2.7	·	·	·	-0.4
NS(=O)(=O)c1ccc(CCNC(=O)c2ccc(Cn3c(=O)[nH]c4ccccc4c3=O)cc2)cc1	34.1*	·	-0.9	1.2	-11.2	-9.8
c1ccc(CNc2nc(-c3ccccc3)nc3ccccc23)cc1	-0.2	5.6	-1.2	-0.2	-6.4	·
Cc1cc(C)c(NC(=O)Cn2c(=O)c3cccn3c3ccccc32)c(C)c1	39.2*	10.4	-0.2	0.5	-12.4	2.8
Cc1ccccc1S(=O)(=O)N[C@@H]1CC[C@H](CCn2cc(Cc3ccccc3)nn2)O[C@H]1CO	·	1.2	7.0	-0.9	-11.6	·
O=C(COC(=O)c1ccncc1)Nc1cccc2ccccc12	-6.9	-8.6	28.0	0.6	-4.5	·
COc1cccc(-c2c(C(=O)N/N=C/c3ccsc3)nnn2-c2nonc2N)c1	20.4*	4.7	-3.7	-3.2	-19.0	2.1
Cc1noc(C)c1S(=O)(=O)Nc1ccc2c(c1)C(=O)N([C@H](C)CO)C[C@H](C)[C@@H](CN(C)Cc1ccccc1)OCCCC[C@H](C)O2	·	-3.8	7.2	-0.1	-4.2	·
O=C(Nc1cccc(Cl)c1)c1ccc2c(c1)SC1=NS(=O)(=O)CCN12	26.4*	·	10.2	0.2	-4.9	-0.6
O=C(Nc1nc(-c2ccccc2)nc2ccccc12)c1ccc(F)cc1	22.4*	·	14.8	-4.1	-5.4	-2.2
SMILES	dFosB act-1	RAD54 inh	S100A4 MyoIIA	AF4-AF9 inh	RAD52 inh	dFosB act-2
O=C(COC(=O)/C=C/c1ccc(Cl)cc1)Nc1ccc2[nH]c(=O)[nH]c2c1	21.5*	-6.5	-5.6	-31.9	-5.9	0.0
C[C@@H]1CCCCO[C@H](CN(C)S(=O)(=O)c2cccs2)[C@H](C)CN([C@@H](C)CO)C(=O)c2cc(NS(=O)(=O)c3ccc(F)cc3)ccc2O1	·	-7.9	-5.6	-5.0	10.5	·
CNC(=O)C[C@@H]1CC[C@@H]2[C@H](COc3ccc(NC(=O)NC(C)C)cc3C(=O)N2C)O1	·	2.3	·	·	·	·
NC(=O)NC(=O)COC(=O)c1sc2ccccc2c1Cl	42.8*	·	3.8	3.8	-4.5	7.1
COC(=O)c1sc(NC(=O)c2cccc([N+](=O)[O-])c2)c(C(N)=O)c1C	5.8	-11.7	·	·	·	·
COc1cccc(NC(=O)Nc2nnc(CC(=O)NCc3ccccc3)s2)c1	38.7*	-4.0	-2.5	?	-14.2	-3.3
CCOc1ccc2nc(NC3=NC(c4ccc(OC)cc4)CC(=O)N3)nc(C)c2c1 (stereo unspecified)	-56.5	·	-6.4	5.2	-27.1	·
CCC(=O)N1CCC2(CC1)CN(C(=O)CN1CCOCC1)[C@H](CO)c1[nH]c3cc(OC)ccc3c12	·	·	-18.0	1.2	-3.4	·
NS(=O)(=O)c1ccc(CCNC(=O)CCCCCn2c(=S)[nH]c3ccc(Br)cc3c2=O)cc1	48.8*	·	-0.6	-1.3	-12.2	9.9
C[C@H](O)C#Cc1ccc2c(c1)O[C@@H](CN(C)Cc1ccccc1)[C@@H](C)CN([C@H](C)CO)S2(=O)=O	·	-2.4	-5.2	-3.2	4.3	·
Cc1ccc(NC(=O)CN2C(=O)N/C(=C/c3ccc4c(c3)OCCO4)C2=O)cc1	48.0*	-4.7	-4.7	0.4	-23.1	-5.6
COc1ccc(/C=C/C(=O)NC(=S)Nc2ccccn2)cc1	17.0*	-3.0	11.3	-1.4	1.7	-0.3
Cc1sc2ncnc(SCC(=O)c3ccc(O)cc3O)c2c1C	40.3*	·	-1.2	-47.7	-5.9	1.4
O=C(Nc1nccs1)c1cn(-c2ccccc2)nc1-c1ccncc1	35.9*	-1.5	1.7	0.0	-19.5	0.8
O=C(C[C@@H]1CC[C@H]2[C@@H](COC[C@H](O)CN2S(=O)(=O)c2ccc(F)cc2)O1)NCCN1CCCCC1	·	5.6	-12.6	-0.6	6.8	·
Cc1ccc2nc(-c3ccc(NC(=O)COC(=O)c4ccc(Br)o4)cc3)sc2c1	35.3*	-3.0	·	·	·	2.2
CCCNC(=O)N1CC2(CCN(Cc3cccc(OC)c3)CC2)c2c([nH]c3cc(OC)ccc23)[C@H]1CO	·	·	·	8.7	·	·
CCCNC(=O)N1CC2(C1)CN(Cc1cccc(F)c1)[C@H](CO)c1[nH]c3cc(OC)ccc3c12	·	·	·	10.9	·	·
Cc1ccccc1NC(=O)Cc1nnc(NC(=O)Nc2ccccc2F)s1	52.2*	1.4	-6.7	-1.5	-12.6	-10.3
CCN(CC)C(=O)c1ccc2c(=O)n(Cc3ccc4c(c3)OCO4)c(=S)[nH]c2c1	2.8	7.4	-2.3	-2.7	-4.5	·
